ChEMBL document CHEMBL2203099, “Identification of a crucial amino acid in the helix position 6.51 of human tachykinin neurokinin 1 and 3 receptors contributing to the insurmountable mode of antagonism by dual NK₁/NK₃ antagonists” (J Med Chem, 2012)
Numbering of substitutions follows the chain as printed. Activity calls are given as the source filed them. No cut-off for these calls is given here.

Assays:
[1] = tested on: T1, Neuromedin-K receptor (Homo sapiens), P29371 [Y247F]; assay: Noncompetitive inhibition at human NK3 Y247F5.38 mutant expressed in HEK293 cells assessed as decrease in [MePhe7]NKB-induced [3H]IP accumulation after 20 mins; format: cell-based
T1 sequence (whole entry): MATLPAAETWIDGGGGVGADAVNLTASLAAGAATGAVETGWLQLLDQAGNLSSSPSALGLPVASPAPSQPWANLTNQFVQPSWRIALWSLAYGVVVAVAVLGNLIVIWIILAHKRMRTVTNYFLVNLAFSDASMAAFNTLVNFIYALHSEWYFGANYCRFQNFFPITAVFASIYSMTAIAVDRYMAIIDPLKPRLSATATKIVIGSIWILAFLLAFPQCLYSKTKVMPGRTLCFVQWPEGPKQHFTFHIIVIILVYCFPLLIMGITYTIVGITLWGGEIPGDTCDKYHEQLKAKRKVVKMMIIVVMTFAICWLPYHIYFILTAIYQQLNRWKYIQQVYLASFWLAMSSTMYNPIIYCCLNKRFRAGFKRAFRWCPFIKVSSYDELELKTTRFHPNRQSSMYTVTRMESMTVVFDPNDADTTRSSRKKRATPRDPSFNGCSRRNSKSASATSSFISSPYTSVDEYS
Outline: (§1)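 HEK293 cells transiently expressing human NK3 WT or mutant, labeled with myo-[³H]inositol in LiCl buffer. Antagonist preincubated 20 min at 37 °C, then [MePhe⁷]NKB (0.01 nM–1 μM) added for 45 min at 37 °C. [³H]IP read by SPA beads. Schild analysis of EC50 shift and Emax depression across increasing antagonist concentrations gives pA2, slope and mode of antagonism.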

HEK293 [2] = assay: Selectivity ratio of Ki for wild type human NK3 receptor expressed in HEK293 cells to Ki for human NK3 Y315F6.51 mutant expressed in HEK293 cells; format: cell-based
Neuromedin-K receptor [3] = molecular target: T2, Neuromedin-K receptor (Homo sapiens, UniProt P29371); assay: Displacement of [3H]osanetant from wild type human NK3 receptor expressed in HEK293 cells; format: cell-based
T2 sequence (P29371 whole entry): T1 sequence (whole entry) with F247Y

HEK293 [4] = assay: Selectivity ratio of Ki for human NK3 H316W mutant expressed in HEK293 cells to Ki for wild type human NK3 receptor expressed in HEK293 cells; format: cell-based
Substance-P receptor [5] = molecular target: T3, Substance-P receptor (Homo sapiens, UniProt P25103); assay: Binding affinity at human NK1 receptor
Neuromedin-K receptor [6] = molecular target: Neuromedin-K receptor (Homo sapiens, UniProt P29371, H316F); assay: Displacement of radioligand [3H]osanetant at human NK3 H316F mutant expressed in HEK293 cells; format: cell-based
HEK293 [7] = assay: Selectivity ratio of Ki for human NK3 Y247W mutant expressed in HEK293 cells to Ki for wild type human NK3 receptor expressed in HEK293 cells; format: cell-based
Neuromedin-K receptor [8] = molecular target: Neuromedin-K receptor (Homo sapiens, UniProt P29371, Y315F); assay: Displacement of radioligand [3H]osanetant at human NK3 Y315F6.51 mutant expressed in HEK293 cells; format: cell-based
[9] = molecular target: T4, Neuromedin-K receptor (Homo sapiens) (UniProt P29371); assay: Noncompetitive inhibition at wild type human NK3 expressed in HEK293 cells assessed as decrease in [MePhe7]NKB-induced [3H]IP accumulation after 20 mins; format: cell-based; outline: as §1
T4 sequence (whole entry): T1 sequence (whole entry) with F247Y

Neuromedin-K receptor [10] = molecular target: Neuromedin-K receptor (Homo sapiens, UniProt P29371, Y247F); assay: Displacement of radioligand [3H]osanetant at human NK3 Y247F mutant expressed in HEK293 cells; format: cell-based
[11] = tested on: T5, Neuromedin-K receptor (Homo sapiens), P29371 [H316W]; assay: Antagonist activity at human NK3 H316W6.52 mutant expressed in HEK293 cells assessed as decrease in [MePhe7]NKB-induced [3H]IP accumulation after 20 mins; format: functional, cell-based; outline: as §1
T5 sequence (whole entry): T1 sequence (whole entry) with F247Y, H316W

Substance-P receptor [12] = molecular target: Substance-P receptor (Homo sapiens, UniProt P25103, F264Y); assay: Partial noncompetitive inhibition of human F264Y6.51 mutant expressed in HEK293 cells assessed as decrease in SP1-induced [3H]IP accumulation after 20 mins; format: cell-based; conditions: read-out: pA2 (converted)
HEK293 [13] = assay: Selectivity ratio of Ki for human NK3 H316F mutant expressed in HEK293 cells to Ki for wild type human NK3 receptor expressed in HEK293 cells; format: cell-based
Neuromedin-K receptor [14] = molecular target: T2, Neuromedin-K receptor; assay: Binding affinity to wild type human NK3 receptor
Gerbillinae = assay: Inhibition of foot tapping response in po dosed gerbil; format: functional
Neuromedin-K receptor [15] = molecular target: Neuromedin-K receptor (Homo sapiens, UniProt P29371, H316W); assay: Displacement of radioligand [3H]osanetant at human NK3 H316W mutant expressed in HEK293 cells; format: cell-based
Substance-P receptor [16] = molecular target: T3, Substance-P receptor; assay: Displacement of radioligand [3H]SP from wild type human NK1 receptor expressed in HEK293 cells; format: cell-based
Outline: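 Membranes from transiently transfected HEK293 cells, 2.5 μg protein/well, in 50 mM HEPES pH 7.4 with 3 mM MnCl2, phosphoramidon, leupeptin and 0.04% BSA. 10 competitor concentrations (0.0003–10 μM), 90 min at rt. Nonspecific binding with 10 μM NK1 antagonist. Filtration, then scintillation counting. Ki by Cheng–Prusoff. Three experiments, each in duplicate.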

T3 sequence (P25103 whole entry): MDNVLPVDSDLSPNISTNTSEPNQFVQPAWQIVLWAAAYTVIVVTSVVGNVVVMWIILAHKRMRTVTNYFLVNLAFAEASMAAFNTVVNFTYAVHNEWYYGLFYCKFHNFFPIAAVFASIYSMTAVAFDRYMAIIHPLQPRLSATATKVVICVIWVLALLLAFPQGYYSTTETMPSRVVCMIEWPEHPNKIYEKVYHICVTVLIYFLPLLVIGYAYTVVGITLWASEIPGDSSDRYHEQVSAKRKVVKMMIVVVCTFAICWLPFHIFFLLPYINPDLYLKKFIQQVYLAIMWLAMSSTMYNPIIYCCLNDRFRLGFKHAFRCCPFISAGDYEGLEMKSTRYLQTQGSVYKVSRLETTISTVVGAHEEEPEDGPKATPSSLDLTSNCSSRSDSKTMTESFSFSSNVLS
Chain of Neuromedin-K receptor (Homo sapiens, UniProt P29371, Y315F) (P29371 whole entry Y315F): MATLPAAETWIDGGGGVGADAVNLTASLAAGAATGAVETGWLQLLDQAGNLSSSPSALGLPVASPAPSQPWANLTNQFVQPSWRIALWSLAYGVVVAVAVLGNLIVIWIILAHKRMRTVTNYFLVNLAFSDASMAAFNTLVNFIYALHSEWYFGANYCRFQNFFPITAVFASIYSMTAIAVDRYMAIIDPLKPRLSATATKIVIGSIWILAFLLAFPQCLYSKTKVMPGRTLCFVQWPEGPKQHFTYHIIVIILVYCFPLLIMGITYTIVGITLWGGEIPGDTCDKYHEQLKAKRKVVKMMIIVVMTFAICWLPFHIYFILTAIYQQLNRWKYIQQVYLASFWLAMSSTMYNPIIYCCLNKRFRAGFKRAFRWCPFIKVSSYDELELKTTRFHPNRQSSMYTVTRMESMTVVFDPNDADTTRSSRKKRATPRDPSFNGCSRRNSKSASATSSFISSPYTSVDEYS
Chain of Substance-P receptor (Homo sapiens, UniProt P25103, F264Y) (P25103 whole entry F264Y): as the sequence (P25103 whole entry) above, with F264Y counted along it
Chain of Neuromedin-K receptor (Homo sapiens, UniProt P29371, H316W) (P29371 whole entry H316W): as the sequence (P29371 whole entry Y315F) above, with F315Y, H316W counted along it
Chain of Neuromedin-K receptor (Homo sapiens, UniProt P29371, H316F) (P29371 whole entry H316F): as the sequence (P29371 whole entry Y315F) above, with F315Y, H316F counted along it

- inhibition [1]: Active
- Ki (Neuromedin-K receptor [3]): 2.9 nM
- Ki (Substance-P receptor [5]): 0.7 nM
- Ki (Neuromedin-K receptor [6]): 12.5 nM
- Ki (Neuromedin-K receptor [8]): 0.7 nM
- inhibition [9]: Active
- Ki (Neuromedin-K receptor [10]): 3.9 nM
- Activity [11]: inactive
- Kb (Substance-P receptor [12]): 28.8 nM
- Ki (Neuromedin-K receptor [14]): 2.9 nM
- Ki (Neuromedin-K receptor [15]): 2010 nM
- Ki (Substance-P receptor [16]): 0.7 nM
Structure (SMILES): Cc1cc(F)ccc1-c1cc(N2CC[C@H](O)[C@H]2CO)ncc1N(C)C(=O)C(C)(C)c1cc(C(F)(F)F)cc(C(F)(F)F)c1
- Ratio Ki (HEK293 [2]): 4.1
- Ratio Ki (HEK293 [4]): 693
- Ratio Ki (HEK293 [7]): 1.2
- Ratio Ki (HEK293 [13]): 4.3
- ED50 (Gerbillinae): 0.4 mg/kg
